Active and inactive are the calls of the source. The calls are words filed in the database; no cut-off is given here.
Legend:
[1] = target: T1, Histone acetyltransferase KAT8 (Homo sapiens) (UniProt Q9H7Z6); test: Inhibition of recombinant N-terminal His6-tagged KAT8 (unknown origin) expressed in Escherichia Coli BL21 DE3 cells assessed as reduction of Co A level using histone H4 substrate at 400 uM after 15 mins by CPM fluorescence assay
T1 sequence (whole entry): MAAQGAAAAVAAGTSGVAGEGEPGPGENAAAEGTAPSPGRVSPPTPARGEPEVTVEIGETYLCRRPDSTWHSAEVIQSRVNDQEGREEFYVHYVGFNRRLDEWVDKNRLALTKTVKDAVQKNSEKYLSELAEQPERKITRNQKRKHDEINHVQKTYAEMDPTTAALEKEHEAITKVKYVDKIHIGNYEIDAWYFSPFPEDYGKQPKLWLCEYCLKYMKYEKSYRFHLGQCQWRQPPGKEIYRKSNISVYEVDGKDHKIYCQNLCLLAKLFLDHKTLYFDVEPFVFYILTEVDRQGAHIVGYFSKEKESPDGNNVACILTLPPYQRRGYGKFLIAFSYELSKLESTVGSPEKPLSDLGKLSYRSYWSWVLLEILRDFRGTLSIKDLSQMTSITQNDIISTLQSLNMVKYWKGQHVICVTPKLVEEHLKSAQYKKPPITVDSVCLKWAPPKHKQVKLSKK

[2] = target: Histone acetyltransferase p300 (Homo sapiens) (UniProt Q09472); test: Inhibition of human recombinant Histone acetyltransferase p300 catalytic domain (1284-1672 residues) using [3H]Acetyl-CoA and histone H3 substrate at 50 uM after 1 hr by liquid scintillation counting
Histone acetyltransferase p300 (Homo sapiens), sequence (Q09472 whole entry, the tested form may be a part): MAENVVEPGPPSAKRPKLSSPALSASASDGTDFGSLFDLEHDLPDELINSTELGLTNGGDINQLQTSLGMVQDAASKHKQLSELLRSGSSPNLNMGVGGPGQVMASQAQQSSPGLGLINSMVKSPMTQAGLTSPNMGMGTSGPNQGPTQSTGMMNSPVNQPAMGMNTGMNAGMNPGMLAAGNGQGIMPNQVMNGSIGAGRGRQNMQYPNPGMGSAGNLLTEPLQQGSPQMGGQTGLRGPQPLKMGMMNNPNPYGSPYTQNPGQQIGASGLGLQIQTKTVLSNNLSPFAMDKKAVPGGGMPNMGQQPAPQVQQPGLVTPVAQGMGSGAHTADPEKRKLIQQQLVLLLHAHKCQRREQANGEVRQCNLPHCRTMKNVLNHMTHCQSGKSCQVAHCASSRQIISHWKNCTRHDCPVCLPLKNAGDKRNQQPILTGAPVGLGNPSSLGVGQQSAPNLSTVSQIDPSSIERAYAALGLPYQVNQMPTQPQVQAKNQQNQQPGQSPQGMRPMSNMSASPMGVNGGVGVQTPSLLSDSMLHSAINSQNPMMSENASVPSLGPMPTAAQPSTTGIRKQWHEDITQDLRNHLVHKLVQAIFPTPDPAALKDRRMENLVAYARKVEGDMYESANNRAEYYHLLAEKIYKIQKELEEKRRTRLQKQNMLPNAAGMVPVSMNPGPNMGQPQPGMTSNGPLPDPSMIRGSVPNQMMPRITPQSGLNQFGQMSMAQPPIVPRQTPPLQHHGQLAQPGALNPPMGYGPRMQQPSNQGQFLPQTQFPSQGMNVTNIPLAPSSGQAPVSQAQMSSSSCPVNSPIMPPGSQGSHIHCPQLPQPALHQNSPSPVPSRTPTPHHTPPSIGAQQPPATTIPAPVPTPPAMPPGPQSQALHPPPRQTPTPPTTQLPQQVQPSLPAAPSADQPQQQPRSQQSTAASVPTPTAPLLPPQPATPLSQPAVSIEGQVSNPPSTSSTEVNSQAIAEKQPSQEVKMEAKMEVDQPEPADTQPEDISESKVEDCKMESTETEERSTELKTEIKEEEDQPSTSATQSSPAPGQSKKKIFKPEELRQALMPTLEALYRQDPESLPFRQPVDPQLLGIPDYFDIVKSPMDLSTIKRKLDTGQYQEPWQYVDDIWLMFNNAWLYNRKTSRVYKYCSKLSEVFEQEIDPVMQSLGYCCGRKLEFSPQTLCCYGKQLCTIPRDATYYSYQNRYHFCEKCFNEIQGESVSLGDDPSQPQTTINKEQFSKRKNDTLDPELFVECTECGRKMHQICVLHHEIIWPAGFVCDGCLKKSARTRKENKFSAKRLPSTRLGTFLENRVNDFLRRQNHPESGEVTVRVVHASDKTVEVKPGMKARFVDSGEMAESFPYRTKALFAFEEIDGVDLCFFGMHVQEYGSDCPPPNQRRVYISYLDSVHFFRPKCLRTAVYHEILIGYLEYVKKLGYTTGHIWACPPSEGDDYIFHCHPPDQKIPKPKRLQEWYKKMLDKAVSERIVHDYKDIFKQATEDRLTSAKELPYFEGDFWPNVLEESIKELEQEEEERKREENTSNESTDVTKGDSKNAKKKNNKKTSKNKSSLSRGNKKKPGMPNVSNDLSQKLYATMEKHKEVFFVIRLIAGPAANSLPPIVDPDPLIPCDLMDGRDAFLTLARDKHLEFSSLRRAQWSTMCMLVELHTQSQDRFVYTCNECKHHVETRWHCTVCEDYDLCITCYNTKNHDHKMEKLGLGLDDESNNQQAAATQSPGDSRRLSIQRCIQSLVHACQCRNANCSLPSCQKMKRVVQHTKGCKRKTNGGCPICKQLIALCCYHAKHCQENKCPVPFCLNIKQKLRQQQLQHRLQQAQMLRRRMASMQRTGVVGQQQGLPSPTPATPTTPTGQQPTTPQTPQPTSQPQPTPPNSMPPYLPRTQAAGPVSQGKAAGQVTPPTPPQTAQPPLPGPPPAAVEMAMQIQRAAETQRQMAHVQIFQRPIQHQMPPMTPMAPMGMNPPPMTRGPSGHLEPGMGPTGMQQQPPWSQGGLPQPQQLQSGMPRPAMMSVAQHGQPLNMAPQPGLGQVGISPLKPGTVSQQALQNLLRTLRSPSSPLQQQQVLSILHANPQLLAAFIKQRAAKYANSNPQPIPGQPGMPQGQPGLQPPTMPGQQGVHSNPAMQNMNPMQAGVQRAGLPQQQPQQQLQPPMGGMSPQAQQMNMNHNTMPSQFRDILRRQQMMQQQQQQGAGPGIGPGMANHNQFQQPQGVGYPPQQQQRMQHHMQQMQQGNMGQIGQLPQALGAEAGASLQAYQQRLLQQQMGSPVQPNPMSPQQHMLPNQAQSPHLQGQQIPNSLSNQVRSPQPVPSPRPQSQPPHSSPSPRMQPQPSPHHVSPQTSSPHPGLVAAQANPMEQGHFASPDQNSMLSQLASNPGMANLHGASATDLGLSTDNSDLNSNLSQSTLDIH
In short: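 p300 activity was measured by radiolabel transfer to the histone substrate. Compounds were tested at a single 50 µM concentration, and the value is the percent inhibition.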

[3] = target: T1, Histone acetyltransferase KAT8 (Homo sapiens); test: Inhibition of recombinant N-terminal His6-tagged KAT8 (unknown origin) expressed in Escherichia Coli BL21 DE3 cells assessed as reduction of Co A level using histone H4 substrate after 15 mins by CPM fluorescence assay
[4] = target: Histone acetyltransferase p300 (Homo sapiens) (UniProt Q09472); test: Inhibition of human recombinant Histone acetyltransferase p300 catalytic domain (1284-1672 residues) using [3H]Acetyl-CoA and histone H3 substrate at 200 uM after 1 hr by liquid scintillation counting

Compound | inhibition [1] | inhibition [2] | logIC50 [3] | inhibition [4]
CCCCCCCCCCCCCCCc1ccc(O)c(C(=O)O)c1 | > 50% | 85% | 2.42 | 
CCCCCCCCCCc1ccc(O)c(C(=O)O)c1 | > 50% | 95% | 2.28 | 
O=C(O)c1c(O)cccc1CCCCCO | inactive | inactive | > 2.8 | inactive
CCCCCc1cccc(O)c1C(=O)O | inactive | inactive | > 2.8 | inactive
CCCCCc1ccc(O)c(C(=O)O)c1 | inactive | inactive | > 2.8 | inactive
CCCCCCCSCC(=O)c1ccccc1O | inactive | inactive | > 2.8 | inactive
CC1=NN(c2ccc(C(=O)O)cc2)C(=O)/C1=C/c1ccc(-c2cc(C)c(C)cc2[N+](=O)[O-])o1 | inactive |  | > 2.8 | 
CCCCCCCCCCc1cccc(O)c1C(=O)O | > 50% | 88% | 2.09 | 
O=C(O)c1c(O)cccc1CCCCCCCCCCCO | > 50% | inactive | 2.72 | inactive
CCCCCCCCCCCCCCCc1cccc(O)c1C(=O)O |  | 97% |  | 

Source: ChEMBL document CHEMBL3734689, “Enzyme kinetics and inhibition of histone acetyltransferase KAT8” (Eur J Med Chem, 2015)
